These results are taken from ChEMBL document CHEMBL1154547, “Salicylanilide esters of N-protected amino acids as novel antimicrobial agents” (Bioorg Med Chem Lett, 2009).

In brackets after ≈: the same amount, converted by molar mass. Where only a bound is given, the exact number is not on record here.

In data set [1] the test system is Trichophyton mentagrophytes. Kind of data set: Antifungal activity against Trichophyton mentagrophytes 445 after 48 hrs by broth microdilution method. Type of data set: functional. The essentials: (§1)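 In vitro antifungal screening against eight strains. Compounds tested at concentrations in the range 62.5–1.95 µmol/L.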
A general note: In broth dilution the organism is exposed to a series of concentrations in liquid medium.

In data set [2] the test system is Candida tropicalis. In words: Antifungal activity against Candida tropicalis ATCC 156 after 48 hrs by broth microdilution method. The conditions noted are these: ATCC 156, 48 h. The class given is functional. The essentials:
as §1

The subject of data set [3] is Pichia kudriavzevii. Kind of data set: Antifungal activity against Candida krusei E28 after 48 hrs by broth microdilution method. Type of data set: functional. The essentials: as §1
Data set [4] has as its system Trichosporon beigelii. Kind of data set: Antifungal activity against Trichosporon beigelii 1188 after 24 hrs by broth microdilution method. The class given is functional. Put shortly: as §1
Data set [5] concerns Nakaseomyces glabratus. Kind of data set: Antifungal activity against Candida glabrata 20/I after 48 hrs by broth microdilution method. Type of data set: functional. The essentials: as §1
The test system of data set [6] is Pichia kudriavzevii. In words: Antifungal activity against Candida krusei E28 after 24 hrs by broth microdilution method. Type of data set: functional. Put shortly: as §1
Data set [7] concerns Mycobacterium tuberculosis. In words: Antitubercular activity against Mycobacterium tuberculosis H37Rv by microplate alamar blue assay. Type of data set: functional. (Alamar Blue is a resazurin reagent that responds to reducing activity.)
Data set [8] concerns Candida albicans. Kind of data set: Antifungal activity against Candida albicans ATCC 44859 after 24 hrs by broth microdilution method. The class given is functional. As to conditions: ATCC 44859, 24 h. Put shortly:
as §1

Data set [9] can be described thus: Lipophilicity, log K of the compound. The class given is physicochemical. Put shortly:
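Mobile phase used methanol as organic modifier. The capacity factor k was measured and log k calculated from it. Chiral compounds were measured several times.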

Data set [10] deals with Trichophyton mentagrophytes. Kind of data set: Antifungal activity against Trichophyton mentagrophytes 445 after 24 hrs by broth microdilution method. Type of data set: functional. The essentials: as §1
Data set [11] has as its system Candida albicans. In words: Antifungal activity against Candida albicans ATCC 44859 after 48 hrs by broth microdilution method. Type of data set: functional. As to conditions: ATCC 44859, 48 h. Put shortly:
as §1

Data set [12] concerns Mycobacterium tuberculosis. Kind of data set: Antitubercular activity against Mycobacterium tuberculosis H37Rv at 6.25 ug/ml by microplate alamar blue assay. Type of data set: functional. Put shortly:
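Primary single-concentration screen at the TAACF against M. tuberculosis H37Rv (ATCC 27294) in BACTEC 12B medium, read by Microplate Alamar Blue Assay. Each compound was tested at 6.25 per mL, or at the molar equivalent of the highest-molecular-weight compound in its congener series.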

Data set [13] has as its system Aspergillus fumigatus. Kind of data set: Antifungal activity against Aspergillus fumigatus 231 after 48 hrs by broth microdilution method. The class given is functional. Put shortly: as §1
Data set [14] deals with Candida tropicalis. In words: Antifungal activity against Candida tropicalis ATCC 156 after 24 hrs by broth microdilution method. Type of data set: functional. As to conditions: ATCC 156, 24 h. Put shortly: as §1
In data set [15] the test system is Lichtheimia corymbifera. In words: Antifungal activity against Absidia corymbifera 272 after 24 hrs by broth microdilution method. Type of data set: functional. Put shortly: as §1
In data set [16] the test system is Aspergillus fumigatus. Kind of data set: Antifungal activity against Aspergillus fumigatus 231 after 24 hrs by broth microdilution method. Type of data set: functional. Put shortly: as §1
For data set [17], the system named is Trichosporon beigelii. In words: Antifungal activity against Trichosporon beigelii 1188 after 48 hrs by broth microdilution method. The class given is functional. Put shortly: as §1
The subject of data set [18] is Nakaseomyces glabratus. Kind of data set: Antifungal activity against Candida glabrata 20/I after 24 hrs by broth microdilution method. Type of data set: functional. Put shortly: as §1
Data set [19] relates to Lichtheimia corymbifera. In words: Antifungal activity against Absidia corymbifera 272 after 48 hrs by broth microdilution method. Type of data set: functional. Put shortly: as §1

A word on the IC80: it is the concentration needed for an effect of 80%. A lower IC80 goes with greater potency. The term MIC denotes the lowest concentration that inhibits growth of the organism. Low values mean a more susceptible organism, high ones a less susceptible organism. As a reminder, the inhibition is how much of the control response was suppressed. For the compound `O=C(CNC(=O)OCc1ccccc1)Oc1ccc(Cl)cc1C(=O)Nc1ccc(C(F)(F)F)cc1`, the concentration for an effect of 80% (IC80) is 15.6 µg/mL (≈ 30.8 µM) in data set [1]; over 125 µg/mL in the data set with Candida tropicalis [2]; 31.2 µg/mL (≈ 61.7 µM) in the data set with Pichia kudriavzevii [3]; 31.2 µg/mL (≈ 61.7 µM) in the data set with Trichosporon beigelii [4]; over 125 µg/mL in the data set with Nakaseomyces glabratus [5]; 31.2 µg/mL (≈ 61.7 µM) with Pichia kudriavzevii [6]. Further, the IC80 is 62.5 µg/mL (≈ 123 µM) in the data set on Candida albicans [8]; 15.6 µg/mL (≈ 30.8 µM) in data set [10]; 62.5 µg/mL (≈ 123 µM) with Candida albicans [11]; over 125 µg/mL in the data set with Aspergillus fumigatus [13]; 125 µg/mL (≈ 247 µM) with Candida tropicalis [14]; 31.2 µg/mL (≈ 61.7 µM) with Lichtheimia corymbifera [15]. In addition, the IC80 in the data set with Aspergillus fumigatus [16] is 125 µg/mL (≈ 247 µM); in the data set on Trichosporon beigelii [17], 31.2 µg/mL (≈ 61.7 µM); in the data set with Nakaseomyces glabratus [18], 31.2 µg/mL (≈ 61.7 µM); in the data set on Lichtheimia corymbifera [19] it was 31.2 µg/mL (≈ 61.7 µM). This compound also had a minimum inhibitory concentration (MIC) in data set [7] of over 6.25 µg/mL. The “log K” value in data set [9] is given as 0.7292. In [12], this compound gave an inhibition at 6.25 µg/mL of 89%.

`C[C@H](NC(=O)OCc1ccccc1)C(=O)Oc1ccc(Cl)cc1C(=O)Nc1ccc(C(F)(F)F)cc1`: the IC80 is 1.95 µg/mL (≈ 3.74 µM) in data set [1]; 500 µg/mL (≈ 960 µM) in the data set with Candida tropicalis [2]; 31.2 µg/mL (≈ 60 µM) in the data set on Pichia kudriavzevii [3]; 62.5 µg/mL (≈ 120 µM) in the data set on Trichosporon beigelii [4]; 250 µg/mL (≈ 480 µM) with Nakaseomyces glabratus [5]; 7.81 µg/mL (≈ 15 µM) in the data set on Pichia kudriavzevii [6]. Moreover, the IC80 in the data set on Candida albicans [8] worked out at 62.5 µg/mL (≈ 120 µM); in [10] it was 1.95 µg/mL (≈ 3.74 µM); in the data set with Candida albicans [11], 250 µg/mL (≈ 480 µM); in the data set on Aspergillus fumigatus [13] it was 15.6 µg/mL (≈ 30 µM); in the data set on Candida tropicalis [14] it was 500 µg/mL (≈ 960 µM); in the data set on Lichtheimia corymbifera [15], 31.2 µg/mL (≈ 60 µM). Also, the IC80 with Aspergillus fumigatus [16] is 7.81 µg/mL (≈ 15 µM); in the data set on Trichosporon beigelii [17], 250 µg/mL (≈ 480 µM); in the data set on Nakaseomyces glabratus [18], 125 µg/mL (≈ 240 µM); in the data set with Lichtheimia corymbifera [19], 62.5 µg/mL (≈ 120 µM). For the same compound, the minimal inhibitory concentration (MIC) in [7] worked out at 3.13 µg/mL (≈ 6.01 µM). For the same compound, in data set [9], the “log K” value is on record as 0.8149. Also, the inhibition at 6.25 µg/mL in [12] turned out to be 99%.

Take `O=C(N[C@@H](Cc1ccccc1)C(=O)Oc1ccc(Cl)cc1C(=O)Nc1ccc(Cl)cc1)OCc1ccccc1`: the IC80 in [1] was 7.81 µg/mL (≈ 13.9 µM); with Candida tropicalis [2], 31.2 µg/mL (≈ 55.5 µM); in the data set on Pichia kudriavzevii [3], 15.6 µg/mL (≈ 27.7 µM); in the data set with Trichosporon beigelii [4], 31.2 µg/mL (≈ 55.5 µM); with Nakaseomyces glabratus [5], 31.2 µg/mL (≈ 55.5 µM); in the data set on Pichia kudriavzevii [6], 15.6 µg/mL (≈ 27.7 µM). In addition, the IC80 in the data set with Candida albicans [8] is 62.5 µg/mL (≈ 111 µM); in data set [10], 7.81 µg/mL (≈ 13.9 µM); with Candida albicans [11] it was 62.5 µg/mL (≈ 111 µM); in the data set with Aspergillus fumigatus [13], over 62.5 µg/mL; in the data set with Candida tropicalis [14], 31.2 µg/mL (≈ 55.5 µM); in the data set on Lichtheimia corymbifera [15], 15.6 µg/mL (≈ 27.7 µM). The concentration for an effect of 80% (IC80) with Aspergillus fumigatus [16] was over 62.5 µg/mL; in the data set with Trichosporon beigelii [17] it was 62.5 µg/mL (≈ 111 µM); with Nakaseomyces glabratus [18], 31.2 µg/mL (≈ 55.5 µM); in the data set on Lichtheimia corymbifera [19], 15.6 µg/mL (≈ 27.7 µM). In addition, the MIC in data set [7] is over 6.25 µg/mL. In addition, the “log K” value in data set [9] is given as 1.0971. This compound returned an inhibition at 6.25 µg/mL in data set [12] of 16%.

For the compound `C[C@@H](NC(=O)OCc1ccccc1)C(=O)Oc1ccc(Cl)cc1C(=O)Nc1cccc(Cl)c1`, the IC80 in data set [1] is 7.81 µg/mL (≈ 16 µM); in the data set with Candida tropicalis [2] it was over 62.5 µg/mL; with Pichia kudriavzevii [3] it was 31.2 µg/mL (≈ 64.1 µM); in the data set with Trichosporon beigelii [4] it was over 62.5 µg/mL; in the data set on Nakaseomyces glabratus [5], 62.5 µg/mL (≈ 128 µM); with Pichia kudriavzevii [6], 31.2 µg/mL (≈ 64.1 µM). Further, the concentration for an effect of 80% (IC80) is 62.5 µg/mL (≈ 128 µM) with Candida albicans [8]; 7.81 µg/mL (≈ 16 µM) in data set [10]; over 62.5 µg/mL with Candida albicans [11]; over 62.5 µg/mL with Aspergillus fumigatus [13]; 62.5 µg/mL (≈ 128 µM) with Candida tropicalis [14]; 31.2 µg/mL (≈ 64.1 µM) with Lichtheimia corymbifera [15]. Also, the concentration for an effect of 80% (IC80) in the data set with Aspergillus fumigatus [16] was over 62.5 µg/mL; in the data set with Trichosporon beigelii [17], over 62.5 µg/mL; with Nakaseomyces glabratus [18], 62.5 µg/mL (≈ 128 µM); in the data set with Lichtheimia corymbifera [19], 31.2 µg/mL (≈ 64.1 µM). This compound also displayed an MIC in [7] of over 6.25 µg/mL. Moreover, the “log K” value in data set [9] is listed as 0.699. In addition, testing at 6.25 µg/mL in [12] gave an inhibition of 36%.

`O=C(CNC(=O)OCc1ccccc1)Oc1ccc(Cl)cc1C(=O)Nc1cccc(Cl)c1`: the IC80 in [1] was 31.2 µg/mL (≈ 66 µM); in the data set with Candida tropicalis [2], over 62.5 µg/mL; in the data set with Pichia kudriavzevii [3] it was 62.5 µg/mL (≈ 132 µM); with Trichosporon beigelii [4], over 62.5 µg/mL; in the data set with Nakaseomyces glabratus [5] it was over 62.5 µg/mL; with Pichia kudriavzevii [6], 62.5 µg/mL (≈ 132 µM). In addition, the 80% effect concentration (IC80) in the data set on Candida albicans [8] was over 62.5 µg/mL; in data set [10] it was 31.2 µg/mL (≈ 66 µM); with Candida albicans [11], over 62.5 µg/mL; in the data set on Aspergillus fumigatus [13], over 62.5 µg/mL; with Candida tropicalis [14] it was over 62.5 µg/mL; with Lichtheimia corymbifera [15] it was 62.5 µg/mL (≈ 132 µM). For the same compound, the IC80 with Aspergillus fumigatus [16] is over 62.5 µg/mL; in the data set with Trichosporon beigelii [17] it was over 62.5 µg/mL; in the data set on Nakaseomyces glabratus [18] it was 62.5 µg/mL (≈ 132 µM); with Lichtheimia corymbifera [19], 62.5 µg/mL (≈ 132 µM). Besides, the MIC in data set [7] is over 6.25 µg/mL. Moreover, the “log K” value in data set [9] was found to be 0.6119. At 6.25 µg/mL the inhibition in [12] was 7%.
